Measurements published in ChEMBL document CHEMBL4390639, “Design, Synthesis, and Biological Evaluation of Novel Allosteric Protein Disulfide Isomerase Inhibitors” (J Med Chem, 2019).

Tested on: U-87 MG
Experiment: Up regulation of DEDD2 gene expression in human U87MG cells at 10 uM incubated for 4 hrs followed by bromouridine addition during last 30 mins of incubation by TRIzol-reagent based Bru-Seq analysis relative to control
Format: functional, U-87MG ATCC
Procedure, shortened: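 U87MG cells exposed to compound or DMSO vehicle for 4 h, with 2 mM bromouridine added for the final 30 min. Total RNA isolated with TRIzol; Bru-labelled nascent RNA captured on anti-BrdU antibody-conjugated magnetic beads and sequenced. Transcript abundance expressed as RPKM relative to DMSO. Experiment performed once.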

For CCCCCN(CCCCC)S(=O)(=O)c1ccc(C(=O)/C=C/c2cccc(C#N)c2)cc1, the “fold change (FC)” value was 11.
